# Published values pooled from the literature.
# Compare with care: the assays were run in different laboratories.
Compound,technique,medium,time,logP
CC1=NN(CNc2ccc(O)cc2)C(=O)C1=NNn1c(-c2ccccc2)nc2ccccc2c1=O,,,,4.19
C=C(C)[C@@H]1CCC(C)=C[C@H]1c1c(O)cc(CCCCC)cc1O,,,,7.11
CC(=O)c1ccccc1,,water,1 h,1.51
O=c1[nH]cc(F)c(=O)[nH]1,shake flask,water,24 h,-0.46
CC1=NN(CNc2ccccc2[N+](=O)[O-])C(=O)C1=NNn1c(-c2ccccc2)nc2ccccc2c1=O,,,,5.08
C=CCN1CC[C@]23c4c5ccc(O)c4O[C@H]2[C@@H](OCCOCCOCCOCCOCCOCCOCCOC)CC[C@@]3(O)[C@H]1C5,,,,1.43
CC(=O)N1N=C(c2cccc(O)c2)CC1c1ccc(Cl)cc1 (stereo not shown),potentiometric,,,2.98
CC(C)N1CCN(Cc2cnc(-c3cc(-c4cccc5[nH]ccc45)cc4[nH]ncc34)o2)CC1,,,,4.01
Nc1nc2[nH]cc(CCc3ccc(C(=O)N[C@@H](CCC(=O)O)C(=O)O)cc3)c2c(=O)[nH]1,,water,24 h,-0.842
Clc1cc2c(c3ncccc13)OCN(CCc1ccccc1)C2,,,,4.54
O=C(c1cc(Cc2n[nH]c(=O)c3ccccc23)ccc1F)N1CCN(C(=O)C2CC2)CC1,,,,1.55
O=C1NN=C(N=Cc2ccccc2)C1=NNn1c(-c2ccccc2)nc2ccccc2c1=O,,,,3.39
N#Cc1[nH]nnc1-c1cccc(OCc2cc(C(F)(F)F)ccc2C(F)(F)F)c1,potentiometric,,,5.5
CC1=NN(CNC(=O)c2ccccn2)C(=O)C1=NNn1c(-c2ccccc2)nc2ccccc2c1=O,,,,3.26
C=C[C@H]1C[N@@]2CC[C@H]1C[C@@H]2[C@@H](O)c1ccnc2ccc(OC)cc12,,water,,2.84
N#Cc1[nH]nnc1-c1csc(-c2ccc(Cl)cc2)n1,potentiometric,,,4.5
